# Experimental data collected from several papers.
# Protocols differ between the studies behind these lines.
# Target: LIM domain kinase 2 (LIMK2, Homo sapiens, UniProt P53671)
Compound,test,setting,remaining binding [%]
N[C@@H]1CCN(c2nccc(-c3cnn4ncccc34)n2)C1,binding,1 µM,100
CC1=C(C#N)C(c2ccc3c(c2)c(NC(=O)c2ccccc2C)nn3C)C(C#N)=C(C)N1,"cell-free assay, competition with immobilised ligand",1 µM,99
FC(F)(F)Oc1cccc(-c2cnc3ccc(-c4ccncc4)nn23)c1,"cell-free assay, competition with immobilised ligand",5 µM,69
CN(CCCC(F)(F)F)c1nccc(-c2cnn3ncccc23)n1,binding,1 µM,95
O=C(NCC1CCOCC1)c1n[nH]cc1NC(=O)c1c(F)cccc1F,"binding, competition with immobilised ligand",1 µM,97
CN(C)c1ncnc(-c2ccc3nc(Nc4cc(CN5CCN(C(=O)CC(F)(F)F)CC5)ccn4)[nH]c3c2)c1Cl,"cell-free assay, competition with immobilised ligand",1 µM,100
C=CC(=O)N1CCC(C(=O)NCC(=O)N2CCN(c3nc(-c4cnc(N)nc4C(F)F)nc(N4CCOCC4)n3)CC2)CC1,"binding, competition with immobilised ligand",1 µM,97
CC1=C(C#N)[C@@H](c2ccc3[nH]nc(C)c3c2)C(C#N)=C(c2ccc(Cl)cc2)N1,"cell-free assay, competition with immobilised ligand",1 µM,91.1
C[C@@H]1CCN(c2nccc(-c3cnn4ncccc34)n2)C1,binding,1 µM,87
CNC(=O)[C@@H]1CC[C@@H](n2c(-c3ccc4cnccc4c3)nc3ccc(C(=O)NCc4cccc(C(N)=O)c4)cc32)C1,"binding, competition with immobilised ligand",1 µM,100
CC(=O)N1CCC(c2ccc(C(=O)NC3=NCCN3)cc2C(F)(F)F)CC1,"cell-free assay, competition with immobilised ligand",1 µM,98
COc1cnc(Nc2cccc(S(N)(=O)=O)c2)nc1N1CCN(c2ccccc2)C(=O)C1,"binding, competition with immobilised ligand",1 µM,100
CN(c1nccc(-c2cnn3ncccc23)n1)C1CC1,binding,1 µM,100
O=C(c1ccc(Nc2ncc(Cl)c(-c3ccc(Cl)s3)n2)cc1)N1CCC(N2CCCC2)CC1,"binding, competition with immobilised ligand",1 µM,38
F[C@@H]1CCN(c2nccc(-c3cnn4ncccc34)n2)C1,binding,1 µM,85
O=C(c1ccc(Nc2nccc(-c3cc4ccccc4s3)n2)cc1)N1CCC(N2CCCC2)CC1,"binding, competition with immobilised ligand",1 µM,47
O=C(Nc1ccc(Oc2ccc(F)cc2)cc1)N1CCc2ncccc2[C@H]1c1ccc(F)cc1,"cell-free assay, competition with immobilised ligand",1 µM,93
O=C(c1ccc(Nc2ncc(Cl)c(-c3cc4ccccc4s3)n2)cc1)N1CCC(N2CCCC2)CC1,"binding, competition with immobilised ligand",1 µM,30
O=c1nc(-c2ccccn2)sc2ccccc12,"binding, competition with immobilised ligand",1 µM,100
c1cncc(-c2cccc(Nc3nccc(NC4CCCCC4)n3)c2)c1,"binding, competition with immobilised ligand",10 µM,45
CN(C)c1ncc(F)c(-c2cnn3ncccc23)n1,binding,1 µM,82
O=S(=O)(NC1CCC(c2cc(F)ccc2F)(S(=O)(=O)c2ccc(Cl)cc2)CC1)C(F)(F)F (stereo not shown),"cell-free assay, competition with immobilised ligand",1 µM,87
